Ecoli WT expand: E. coli BW25113 growth inhibition, expanded screen; growth inhibition, % at 100 µM; 98,000 compounds, 0.15% hits; OD600 absorbance; AID 710;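 active means growth inhibition above about 50% at one test dose, limit read from the data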;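 further: growth measured after 20 h incubation at 37 °C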
HUVEC prolif 384: inhibitors of human endothelial cell proliferation; HUVEC proliferation, CellTiter-Glo luminescence, 72 h; stronger effect = lower value; AID 648; 86,000 compounds, 1.1% hits; viability, % at 10 µM (by protocol);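 active means viability at or below 30%; inactive means viability above 30%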;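 further: 100% = median luminescence of DMSO-only cell control wells on each plate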
Jurkat tox 60K: cytotoxicity toward Jurkat cells; Jurkat E6.1 viability, ATP luminescence, 48 h; inhibition, % at 4 µM; 56,000 compounds, 1.2% hits;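 active means inhibition above the mean inhibition of all tested compounds plus 3 SD, cut at about 28% in these data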
Lung fibro prol: blocks proliferation of human lung fibroblasts; LL 47 human lung fibroblast viability, ATP luminescence; stronger effect = lower value; viability, % at 10 µM; 85,000 compounds, 1.1% hits;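 active means viability at or below 50% in the single dose screen; inactive means viability above 50%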;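 further: compound exposure lasted 72 h before the ATP readout; 100% = median luminescence of untreated cell-only wells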
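Signal: luminescent ATP detection, CellTiter-Glo; assay system: LL 47 human lung fibroblasts; input: 1,150 cells/well; incubation: overnight cell rest, 72 h compound treatment at 37 °C; measure: % viability versus median cells-only luminescence; medium: IMEM growth medium with 15% fetal bovine serum; dosing: compound addition at 0.1% DMSO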
tolC growth inh: growth inhibitors of E. coli BW25113 tolC mutant; 65,000 compounds, 2.2% hits; OD615; AID 573; growth inhibition, % at 10 µM (by protocol);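 active means growth inhibition at or above a cutoff equal to the mean over every tested compound plus 3 SD, cut at about 60% in these data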;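 further: growth measured after 20 h incubation at 37 °C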
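Test system – E. coli BW25113 ΔtolC::kan, tolC deletion mutant strain · Detection – OD at 615 nm · Buffer or medium – LB with kanamycin 50 µg/mL · Times – 20 h compound exposure of bacteria at 37 °C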
H69AR growth 86K: growth inhibitors of human H69AR lung tumor cells; H69AR lung tumor viability, ATP luminescence, 72 h; stronger effect = lower value; 85,000 compounds, 6% hits; viability, % at 10 µM;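 active means viability at or below 40%; inactive means viability above 40%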;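 further: multidrug resistant small cell line overexpressing MRP-1 efflux transporter; 100% = mean luminescence of untreated control wells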
Numbers without * were called inactive. In the library only some 6.4% were active in any assay of this set; here they are far more common.

Screening CCNC(=O)CCn1nc(-c2ccc(Cl)cc2)c2ccccc2c1=O returned Ecoli WT expand 2, HUVEC prolif 384 79, Lung fibro prol 91, tolC growth inh 20 and H69AR growth 86K 69.
For CCCCSc1c(C)c2cc3c(cc2[nH]c1=O)OCO3 the results were Ecoli WT expand -2, HUVEC prolif 384 110, Jurkat tox 60K -6, Lung fibro prol 103, tolC growth inh 8 and H69AR growth 86K 92.
Cc1cc2nc(N)sc2cc1[N+](=O)[O-] was read as Ecoli WT expand 20.
Screening COc1ccccc1N1CCN(C(=O)CSc2nnc3n2C(C)(C)Cc2ccccc2-3)CC1 returned Ecoli WT expand 4, HUVEC prolif 384 63, Jurkat tox 60K 60*, Lung fibro prol 104, tolC growth inh 30 and H69AR growth 86K 81.
Screening CCOC(=O)c1cc(NC(=O)CSCCO)ccc1Cl returned Ecoli WT expand 2, HUVEC prolif 384 105, Jurkat tox 60K 9, Lung fibro prol 97, tolC growth inh 3 and H69AR growth 86K 15*.
C=CCN1C(=Nc2cccnc2)SCC1(O)c1ccc(C)cc1 (stereo not drawn) was read as Ecoli WT expand 3, HUVEC prolif 384 1.8*, Jurkat tox 60K 39*, Lung fibro prol 86, tolC growth inh 37 and H69AR growth 86K 34*.
`CCOC(=O)c1cccc(NC(=O)CSc2nc3ccccc3c(=O)n2CCOC)c1` gave Ecoli WT expand 1, HUVEC prolif 384 89, Jurkat tox 60K 10, Lung fibro prol 95, tolC growth inh 7 and H69AR growth 86K 59.
Screening COc1ccc(S(=O)(=O)NCCSc2ccc(C)cc2)cc1OC returned Ecoli WT expand -7, HUVEC prolif 384 94, Jurkat tox 60K -1, Lung fibro prol 98, tolC growth inh 6 and H69AR growth 86K 103.
Screening O=S(=O)(Nc1cc(Cl)ccc1N1CCCCC1)c1cccs1 returned Ecoli WT expand -6, HUVEC prolif 384 101, Jurkat tox 60K 15, Lung fibro prol 87, tolC growth inh 62* and H69AR growth 86K 86.
`Cn1c(=O)n(C)c2cc(NC(=O)CSc3nnc(-c4ccccc4O)n3-c3ccccc3)ccc21` gave Ecoli WT expand -5, HUVEC prolif 384 75, Jurkat tox 60K -2, Lung fibro prol 90, tolC growth inh 4 and H69AR growth 86K 33*.
For COc1ccc(C2=NOC(C(=O)NCCCn3ccnc3)C2)cc1 (stereo not drawn) the results were Ecoli WT expand 1, HUVEC prolif 384 99, Lung fibro prol 92 and H69AR growth 86K 92.
For CCOC(=O)c1cc2nc(-c3ccco3)cc(C(F)(F)F)n2n1 the results were HUVEC prolif 384 88, Lung fibro prol 90 and H69AR growth 86K 70.
For O=C(CN1CCN(c2nc(-c3ccc(F)cc3)cs2)CC1)Nc1ccc2c(c1)OCO2 the results were Ecoli WT expand -5, HUVEC prolif 384 82, Jurkat tox 60K 8, Lung fibro prol 90, tolC growth inh 24 and H69AR growth 86K 40*.
Screening CCC(Sc1nc2cc(OC)c(OC)cc2c(=O)n1Cc1ccco1)C(=O)NCCOC (stereo not drawn) returned Ecoli WT expand -1, HUVEC prolif 384 90, Lung fibro prol 97 and H69AR growth 86K 65.
CCN(CC)CC(=O)Nc1ccc(-c2nc3cc(NC(=O)CN(CC)CC)ccc3o2)cc1 was read as Ecoli WT expand 5, HUVEC prolif 384 106, Jurkat tox 60K 7, Lung fibro prol 44*, tolC growth inh 23 and H69AR growth 86K 61.
COC(=O)c1cccnc1-n1c(=O)c2cccnc2n(Cc2cccc(OC)c2)c1=O was read as Ecoli WT expand -3, HUVEC prolif 384 93, Jurkat tox 60K 0, Lung fibro prol 87, tolC growth inh 3 and H69AR growth 86K 86.
Screening Nc1c(C(=O)NCc2ccc(F)cc2)c2nc3ccccc3nc2n1CCCN1CCOCC1 returned Ecoli WT expand 10, HUVEC prolif 384 5.1*, Lung fibro prol 68 and H69AR growth 86K 1.2*.
Screening Cc1cc(-n2[nH]c(C)c(C)c2=O)nc(-c2ccccc2O)n1 returned HUVEC prolif 384 76, Jurkat tox 60K 4, Lung fibro prol 66, tolC growth inh 8 and H69AR growth 86K 16*.
Screening CC(NC(=O)Cc1cccs1)c1ccc2c(c1)OCO2 (stereo not drawn) returned Ecoli WT expand 9, HUVEC prolif 384 121, Jurkat tox 60K 12, Lung fibro prol 102, tolC growth inh 0 and H69AR growth 86K 95.
Screening O=c1c2ccccc2nc2n1C(CSCc1ccc(Cl)cc1)CS2 (stereo not drawn) returned Ecoli WT expand 8.
Screening COc1ccc(C(=O)/C=C(\N)C(F)(F)F)c(O)c1 returned Ecoli WT expand 1, HUVEC prolif 384 85, Jurkat tox 60K 8, tolC growth inh -1 and H69AR growth 86K 74.
Screening O=C(CCN1CCN(c2ccccc2F)CC1)Nc1ccccc1F returned Ecoli WT expand 11, HUVEC prolif 384 110, Jurkat tox 60K 2, Lung fibro prol 93, tolC growth inh 1 and H69AR growth 86K 95.
For COc1ccc(NC(=O)Nc2nnc(N3CCC(C)CC3)s2)cc1OC the results were HUVEC prolif 384 83, Jurkat tox 60K -11, Lung fibro prol 94, tolC growth inh -7 and H69AR growth 86K 37*.
`O=c1[nH]c2ccccc2n1CCCN1CCN(C(c2ccccc2)c2ccccc2)CC1` gave HUVEC prolif 384 78, Lung fibro prol 75, tolC growth inh 4 and H69AR growth 86K 27*.
N#CC1=C(N)S[C@H](C(=O)C23CC4CC(CC(C4)C2)C3)[C@H]1c1ccncc1 was read as Ecoli WT expand 1, HUVEC prolif 384 89, Jurkat tox 60K 8, Lung fibro prol 80, tolC growth inh 47 and H69AR growth 86K 102.
`O=C(Nc1cccc(-c2nc3ccccc3[nH]2)c1)c1ccco1` gave Ecoli WT expand -3, HUVEC prolif 384 77, Jurkat tox 60K -1, Lung fibro prol 96, tolC growth inh 28 and H69AR growth 86K 34*.
COc1ccc(C(=O)CC(Nc2ccc([N+](=O)[O-])cc2)c2ccc(Cl)cc2)cc1 (stereo not drawn) was read as Ecoli WT expand -25.
For Oc1ccc(Cl)cc1-c1cc(-c2ccccc2)n[nH]1 the results were Ecoli WT expand 1, HUVEC prolif 384 31, Jurkat tox 60K 21, Lung fibro prol 77, tolC growth inh 100* and H69AR growth 86K 4.3*.
CNc1nc(-c2ccccn2)nnc1-c1ccccc1 was read as Ecoli WT expand 32, HUVEC prolif 384 11*, Lung fibro prol 13* and H69AR growth 86K 68.
Screening O=C(CCN1CCN(c2ccccc2F)CC1)c1ccc(Br)cc1 returned Ecoli WT expand 18, HUVEC prolif 384 70, Jurkat tox 60K -5, Lung fibro prol 86, tolC growth inh -8 and H69AR growth 86K 7.7*.
CCC(C)(C)NC(=O)C(c1ccc(C)cc1)N(Cc1ccco1)C(=O)Cn1nnc2ccccc21 (stereo not drawn) was read as HUVEC prolif 384 78, Lung fibro prol 94 and H69AR growth 86K 55.
